A value given as a limit tells only on which side of the number the result lay.

The values below come from ChEMBL document CHEMBL1153436, “2-Pyridyl P1'-substituted symmetry-based human immunodeficiency virus protease inhibitors (A-792611 and A-790742) with potential for convenient dosing and reduced side effects” (J Med Chem, 2009).

The test system of data set [1] is Human immunodeficiency virus 1. As to the kind of experiment: Fold resistance, ratio of EC50 for HIV1 bearing protease gene with A17 mutation to EC50 for wild-type HIV1 pNL4-3. Format: functional. In a few lines:
(§1)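 HIV-1 A17 mutant clone carrying protease mutations L10F, V32I, M46I, I47V, Q58E and I84V, generated by in vitro serial passage under LPV/RTV. EC50 was determined in MT-4 cells. Wild-type reference strain was HIV-1 pNL4-3.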

For data set [2], the system named is Human immunodeficiency virus 1. As to the kind of experiment: Antiviral activity against HIV1 bearing protease gene with A17 mutation infected in human MT4 cells after 5 days by MTT assay. Format: functional, organism-based. Particulars: Human immunodeficiency virus 1, MT4, 120 h. In a few lines: as §1
In data set [3] the test system is Human immunodeficiency virus 1. The data set is described as follows: Antiviral activity against wild-type HIV1 pNL4-3 infected in human MT4 cells after 5 days by MTT assay in presence of 50% human serum. Particulars: Human immunodeficiency virus 1, MT4, 120 h. Format: functional, organism-based. A general note: Tetrazolium assays rely on reduction of a dye to a coloured formazan, in cell work by metabolically active cells.

Data set [4] deals with Human immunodeficiency virus 1. As to the kind of experiment: Antiviral activity against wild-type HIV1 pNL4-3 infected in human MT4 cells after 5 days by MTT assay. Format: functional, organism-based. Particulars: Human immunodeficiency virus 1, MT4, 120 h.
A short description of data set [5]: AUC in Sprague-Dawley rat at 5 mg/kg, po. Particulars: plasma. More on the design: dose 5 mg/kg, route oral. Format: ADME, organism-based. In a few lines: (§2)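 Male Sprague-Dawley-derived rats (n = 3) dosed iv or by oral gavage with 5 mg/mL solutions in 5% dextrose containing 20% ethanol, 30% propylene glycol and methanesulfonic acid equivalents. Plasma was sampled at 10 time points over 8 h, extracted into ethyl acetate/hexane and analysed by reversed-phase HPLC with internal standard. AUC in µg·h/mL.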

Data set [6] is described as follows: Half life in Sprague-Dawley rat at 5 mg/kg, iv. Particulars: in vivo. Format: ADME, organism-based. On the set-up: dose 5 mg/kg, route intravenous. Put shortly: as §2
The nature of data set [7]: Oral bioavailability in Sprague-Dawley rat at 5 mg/kg. Format: ADME, organism-based. Particulars: in vivo. In a few lines: as §2
A short description of data set [8]: AUC in Sprague-Dawley rat at 5 mg/kg, po in presence of ritonavir. On the set-up: dose 5 mg/kg, route oral. Particulars: plasma. Format: ADME, organism-based. In a few lines: as §2
Data set [9] is described as follows: Clearance in Sprague-Dawley rat at 5 mg/kg, iv. Format: ADME, organism-based. More on the design: dose 5 mg/kg, route intravenous. Particulars: in vivo. In a few lines: as §2

As for `COC(=O)N[C@H](C(=O)N[C@H](Cc1ccc(-c2ccccn2)cc1)C[C@H](O)[C@H](Cc1ccccc1)NC(=O)[C@@H](N1CCN(Cc2csc(-c3cccnc3)n2)C1=O)C(C)(C)C)C(C)(C)C`, in data set [1], the “Ratio EC50” value stood at 4. Moreover, the EC50 came out at 7 nM in data set [2], 15 nM in [3] and 2 nM in data set [4].
With `COC(=O)N[C@H](C(=O)N[C@@H](Cc1ccc(-c2ccccn2)cc1)C[C@H](O)[C@H](Cc1ccccc1)NC(=O)[C@@H](N1CCN(Cc2cccc(C(C)(C)O)n2)C1=O)C(C)(C)C)C(C)(C)C`, the figures for the AUC in data set [5] and in data set [8] were 200 ng·h/mL and 830 ng·h/mL, respectively. This compound had a half-life in data set [6] of 60 min. Besides, the concentration for a half-maximal effect (EC50) in data set [2] came to 4 nM; in data set [3], 53 nM; in data set [4], 6 nM. The bioavailability in data set [7] worked out at 5.7%. In data set [9], the clearance is 23.3 mL/min/kg.
For `COC(=O)N[C@H](C(=O)N[C@@H](Cc1ccc(-c2ccccn2)cc1)[C@@H](O)C[C@H](Cc1ccccc1)NC(=O)[C@@H](N1CCN(Cc2csc(C(C)C)n2)C1=O)C(C)(C)C)C(C)(C)C`, the “Ratio EC50” value in [1] came out at 1. For the same compound, the EC50 came out at 13 nM in data set [3] and 1 nM in data set [4].
Take `COC(=O)N[C@H](C(=O)N[C@H](Cc1ccc(-c2ccccn2)cc1)C[C@H](O)[C@H](Cc1ccccc1)NC(=O)[C@@H](N1CCN(Cc2cccc(C(C)C)n2)C1=O)C(C)(C)C)C(C)(C)C`: the “Ratio EC50” value in [1] is 4. Further, the EC50 in data set [2] came to 66 nM; in data set [3], 105 nM; in [4], 15 nM.
`COC(=O)N[C@H](C(=O)N[C@@H](Cc1ccc(-c2ccccn2)cc1)C[C@H](O)[C@H](Cc1ccccc1)NC(=O)[C@@H](N1CCN(Cc2ccccc2N)C1=O)C(C)(C)C)C(C)(C)C`: the area under the curve (AUC) in [5] was found to be 80 ng·h/mL; in data set [8], 1250 ng·h/mL. Also, the “Ratio EC50” value in [1] is 5. This compound also showed a half-life in data set [6] of 72 min. Further, the values for the EC50 in data set [2], in [3] and in data set [4] were 21 nM, 20 nM and 4 nM, respectively. The same compound came in with a bioavailability in data set [7] of 2.9%. For the same compound, the clearance in data set [9] was 33.2 mL/min/kg.
Regarding `COC(=O)N[C@H](C(=O)N[C@@H](Cc1ccc(-c2ccccn2)cc1)C[C@H](O)[C@H](Cc1ccccc1)NC(=O)[C@@H](N1CCN(Cc2ccc(F)cc2)C1=O)C(C)(C)C)C(C)(C)C`, the “Ratio EC50” value in data set [1] is 7. The 50% effective concentration (EC50) in data set [2] is 42 nM; in [3], 33 nM; in data set [4], 6 nM.
For the compound `COC(=O)N[C@H](C(=O)N[C@@H](Cc1ccc(-c2ccccn2)cc1)C[C@H](O)[C@H](Cc1ccccc1)NC(=O)[C@@H](N1CCN(Cc2csc(-c3cccnc3)n2)C1=O)C(C)(C)C)C(C)(C)C`, the values for the area under the curve (AUC) in [5] and in data set [8] were 20 ng·h/mL and 120 ng·h/mL, respectively. Also, in data set [1], the “Ratio EC50” value turned out to be 1. In [6], this compound showed a half-life of 42 min. Further, the bioavailability in data set [7] was 0.8%. Moreover, the EC50 in data set [3] was determined as 26 nM; in data set [4], 8 nM. Also, the clearance in data set [9] was 34.2 mL/min/kg.
With `COC(=O)N[C@H](C(=O)N[C@H](Cc1ccc(-c2ccccn2)cc1)C[C@H](O)[C@H](Cc1ccccc1)NC(=O)[C@@H](N1CCN(Cc2nc3ccccc3n2C)C1=O)C(C)(C)C)C(C)(C)C`, the “Ratio EC50” value in data set [1] is given as 7. This compound also showed a half-life in data set [6] of 42 min. For the same compound, the concentration for a half-maximal effect (EC50) in data set [2] stood at 20 nM; in [3], 33 nM; in [4], 3 nM. The bioavailability in data set [7] turned out to be 0.1%. Further, the AUC in data set [8] was found to be 1170 ng·h/mL. In [9], this compound showed a clearance of 54 mL/min/kg.
Turning to `COC(=O)N[C@H](C(=O)N[C@@H](Cc1ccc(-c2ccccn2)cc1)C[C@H](O)[C@H](Cc1ccccc1)NC(=O)[C@@H](N1CCN(Cc2cccc(C)c2)C1=O)C(C)(C)C)C(C)(C)C`, the AUC was 20 ng·h/mL in data set [5] and 2700 ng·h/mL in data set [8]. Further, the “Ratio EC50” value in data set [1] turned out to be 8. In data set [6], this compound showed a half-life of 84 min. The concentration giving a half-maximal response (EC50) in [2] is 41 nM; in data set [3] it was 25 nM; in data set [4] it was 5 nM. In addition, the bioavailability in data set [7] turned out to be 0.8%. In data set [9], the clearance is 29.3 mL/min/kg.
As for `COC(=O)N[C@H](C(=O)N[C@@H](Cc1ccc(-c2ccccn2)cc1)C[C@H](O)[C@H](Cc1ccccc1)NC(=O)[C@@H](N1CCN(Cc2cccc(OC)c2)C1=O)C(C)(C)C)C(C)(C)C`, the “Ratio EC50” value in [1] stood at 4. For the same compound, the concentration giving a half-maximal response (EC50) in data set [2] worked out at 53 nM; in [3], 65 nM; in data set [4], 14 nM.
With `COC(=O)N[C@H](C(=O)N[C@H](Cc1ccc(-c2ccccn2)cc1)C[C@H](O)[C@H](Cc1ccccc1)NC(=O)[C@@H](N1CCN(Cc2ccnc3ccccc23)C1=O)C(C)(C)C)C(C)(C)C`, the “Ratio EC50” value in data set [1] is on record as 2. Also, the half-life in data set [6] was 36 min. In addition, the EC50 in data set [2] was 8 nM; in [3] it was 21 nM; in data set [4] it was 5 nM. In [7], the bioavailability stood at 0%. The AUC in [8] is 9200 ng·h/mL. In [9], this compound showed a clearance of 41.7 mL/min/kg.
For the compound `COC(=O)N[C@H](C(=O)N[C@@H](Cc1ccc(-c2ccccn2)cc1)[C@@H](O)C[C@H](Cc1ccccc1)NC(=O)[C@@H](N1CCN(Cc2nc3ccccc3n2C)C1=O)C(C)(C)C)C(C)(C)C`, in data set [1], the “Ratio EC50” value is given as <1. Besides, the EC50 in data set [2] amounted to 3 nM; in [3] it was 82 nM; in data set [4] it was 7 nM.
Turning to `COC(=O)N[C@H](C(=O)N[C@@H](Cc1ccc(-c2ccccn2)cc1)C[C@H](O)[C@H](Cc1ccccc1)NC(=O)[C@@H](N1CCN(Cc2ccccc2F)C1=O)C(C)(C)C)C(C)(C)C`, the EC50 worked out at 88 nM in [2], 36 nM in data set [3] and 11 nM in [4].
With `COC(=O)N[C@H](C(=O)N[C@@H](Cc1ccc(-c2ccccn2)cc1)C[C@H](O)[C@H](Cc1ccccc1)NC(=O)[C@@H](N1CCN(Cc2nc3ccccc3n2C)C1=O)C(C)(C)C)C(C)(C)C`, the “Ratio EC50” value in [1] is recorded as <1. Also, the results for the EC50 in [2], in data set [3] and in data set [4] were 32 nM, 346 nM and 140 nM, respectively.
The corresponding values for `COC(=O)N[C@H](C(=O)N[C@H](Cc1ccc(-c2ccccn2)cc1)C[C@H](O)[C@H](Cc1ccccc1)NC(=O)[C@@H](N1CCN(Cc2cccc(C(C)(C)C)n2)C1=O)C(C)(C)C)C(C)(C)C` are 10, 151 nM, 311 nM and 15 nM.
As for `COC(=O)N[C@H](C(=O)N[C@@H](Cc1ccc(-c2ccccn2)cc1)[C@@H](O)C[C@H](Cc1ccccc1)NC(=O)[C@@H](N1CCN(Cc2cccc(C)n2)C1=O)C(C)(C)C)C(C)(C)C`, the “Ratio EC50” value in data set [1] stood at 1. The EC50 in [3] worked out at 30 nM; in [4], 5 nM.
Consider `COC(=O)N[C@H](C(=O)N[C@@H](Cc1ccc(-c2ccccn2)cc1)[C@@H](O)C[C@H](Cc1ccccc1)NC(=O)[C@@H](N1CCN(Cc2ccccc2)C1=O)C(C)(C)C)C(C)(C)C`, for which the “Ratio EC50” value in data set [1] worked out at 4. The EC50 in data set [2] is 4 nM; in data set [3] it was 10 nM; in data set [4], 1 nM.
The corresponding values for `COC(=O)N[C@H](C(=O)N[C@H](Cc1ccc(-c2ccccn2)cc1)C[C@H](O)[C@H](Cc1ccccc1)NC(=O)[C@@H](N1CCN(Cc2ccccc2)C1=O)C(C)(C)C)C(C)(C)C` are 3, 37 nM, 43 nM and 11 nM.
For the compound `COC(=O)N[C@H](C(=O)N[C@@H](Cc1ccc(-c2ccccn2)cc1)C[C@H](O)[C@H](Cc1ccccc1)NC(=O)[C@@H](N1CCN(Cc2cccc(F)c2)C1=O)C(C)(C)C)C(C)(C)C`, in data set [1], the “Ratio EC50” value was 9. Moreover, the results for the concentration giving a half-maximal response (EC50) in data set [2], in [3] and in data set [4] were 38 nM, 28 nM and 4 nM, respectively.
Regarding `COC(=O)N[C@H](C(=O)N[C@@H](Cc1ccc(-c2ccccn2)cc1)C[C@H](O)[C@H](Cc1ccccc1)NC(=O)[C@@H](N1CCN(Cc2csc(C)n2)C1=O)C(C)(C)C)C(C)(C)C`, in data set [1], the “Ratio EC50” value is 1. Also, the figures for the concentration for a half-maximal effect (EC50) in data set [3] and in data set [4] were 94 nM and 10 nM, respectively.
For `COC(=O)N[C@H](C(=O)N[C@@H](Cc1ccc(-c2ccccn2)cc1)C[C@H](O)[C@H](Cc1ccccc1)NC(=O)[C@@H](N1CCN(Cc2ccccc2C)C1=O)C(C)(C)C)C(C)(C)C`, in data set [1], the “Ratio EC50” value was 7. Also, the figures for the EC50 in [2], in data set [3] and in data set [4] were 72 nM, 30 nM and 10 nM, respectively.
Consider `COC(=O)N[C@H](C(=O)N[C@H](Cc1ccc(-c2ccccn2)cc1)C[C@H](O)[C@H](Cc1ccccc1)NC(=O)[C@@H](N1CCN(Cc2cccc(C)n2)C1=O)C(C)(C)C)C(C)(C)C`, for which the “Ratio EC50” value in data set [1] is recorded as 4. Further, the results for the EC50 in [2], in data set [3] and in [4] were 21 nM, 27 nM and 5 nM, respectively.
The corresponding values for `COC(=O)N[C@H](C(=O)N[C@@H](Cc1ccc(-c2ccccn2)cc1)C[C@H](O)[C@H](Cc1ccccc1)NC(=O)[C@@H](N1CCN(Cc2ccc(N)cc2)C1=O)C(C)(C)C)C(C)(C)C` are 3, 30 nM, 63 nM and 10 nM.

As a reminder, the EC50 is the concentration needed to bring the measured effect to its halfway point. A word on the AUC: it is concentration integrated over time. One may read the half-life as the time in which the quantity being followed falls by half. By bioavailability is commonly meant dose-corrected exposure relative to a reference, in per cent. The clearance is the volume of plasma or blood freed of the substance per unit of time. A high value points to efficient removal.
